Published values collected from several papers.
Protocols differ between the studies behind these lines.
Species: human

| Structure (SMILES) | medium | route | dose | notes | measurement | value |
| --- | --- | --- | --- | --- | --- | --- |
| c1cnc2ccc(Nc3nc(NC4CC4)c4nc[nH]c4n3)cc2c1 | plasma | oral | 800 mg/m² | patients | CL/F | 76.6 L/h |
| Cc1ccc(C(=O)N(CCCN)[C@@H](c2oc3cc(Cl)ccc3c(=O)c2Cc2ccccc2)C(C)C)cc1 | plasma | intravenous | 8 mg/m² | single dose, patients, infusion | clearance | 23.1 mL/min |
| Cn1cc(-c2cnc3cnn(S(=O)(=O)c4cnc5ccc(-c6cnn(C)c6)cn45)c3c2)cn1 | plasma | oral | 300 mg | single dose, fasted, healthy volunteers | CL/F | 12.8 L/h |
| CCNCCCNC/C=C\CNCCCNCC | plasma | intravenous | 100 mg | patients, infusion | clearance | 5510 mL/min |
| OC[C@H]1O[C@@H](c2ccc(Cl)c(Cc3ccc(O[C@H]4CCOC4)cc3)c2)[C@H](O)[C@@H](O)[C@@H]1O | urine | oral | 25 mg | single dose | renal clearance | 21.1 mL/min |
| CS(=O)(=O)CCC#N | plasma | oral | 300 mg | single dose, fasted | CL/F | 0.217 mL/min/kg |
| CCOc1ccc(Cc2cc([C@@H]3O[C@H](CO)[C@@H](O)[C@H](O)[C@H]3O)ccc2Cl)cc1 | plasma | oral | – | multiple doses, steady state | CL/F | 21.1 L/h |
| COc1cc(C(=O)NC2CCN(C)CC2)c(F)cc1Nc1ncc(C(F)(F)F)c(Oc2cccc3c2C(=O)N(C)C3)n1 | plasma | oral | 300 mg | multiple doses, once daily, patients | CL/F | 6.42 L/h |
